Compound activity deposited in PubChem BioAssay by several laboratories.
Vif imaging: HIV Vif inhibition; HEK293T cells, Vif self-association by quenched fluorescence, imaging, 24 h; inhibition, % at 7.49 µM; 0.35% of 340,000 active; in the data active means inhibition above about 50%, passing the limit was not always enough; inconclusive means no clear call, values can overlap the other calls; inactive means below about 31%
Runt-SMMHC FRET: blocks binding of human RUNX1 Runt domain to CBFb-SMMHC; inhibition, % at 20 µM; Cerulean-Runt/Venus-CBFb-SMMHC FRET ratio 530/480, 1 h; 0.74% of 220,000 active;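 active means mean inhibition across duplicate retests at 20 µM reaching about 50%, limit read from the data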;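 further: 0% = DMSO wells and 100% = wells with excess untagged CBFb-SMMHC; inhibitors lower the FRET ratio by blocking Runt binding to CBFb-SMMHC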
Target sequence (Q01196 whole entry, looked up, the tested form may be a part): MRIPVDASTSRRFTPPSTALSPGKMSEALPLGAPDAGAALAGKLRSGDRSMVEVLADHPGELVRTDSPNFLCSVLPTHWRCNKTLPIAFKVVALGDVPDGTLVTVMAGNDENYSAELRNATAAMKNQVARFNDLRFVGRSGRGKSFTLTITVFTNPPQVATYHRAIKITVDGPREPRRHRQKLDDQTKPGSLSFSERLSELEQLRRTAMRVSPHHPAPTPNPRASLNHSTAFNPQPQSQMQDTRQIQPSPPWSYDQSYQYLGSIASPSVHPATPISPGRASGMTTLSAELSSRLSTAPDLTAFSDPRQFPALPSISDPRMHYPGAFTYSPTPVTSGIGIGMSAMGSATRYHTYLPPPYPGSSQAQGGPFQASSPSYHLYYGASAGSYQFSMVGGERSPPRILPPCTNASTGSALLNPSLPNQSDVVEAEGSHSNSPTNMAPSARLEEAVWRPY
Target sequence (Q13951 whole entry, looked up, the tested form may be a part): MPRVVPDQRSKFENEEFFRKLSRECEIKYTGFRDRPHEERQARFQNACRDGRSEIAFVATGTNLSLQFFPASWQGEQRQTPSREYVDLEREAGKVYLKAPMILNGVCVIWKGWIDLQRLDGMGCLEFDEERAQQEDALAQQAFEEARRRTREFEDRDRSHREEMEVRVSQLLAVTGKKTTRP
Rce1 inhib: inhibitors of yeast Ras-converting enzyme; Q03530; yeast membranes, quenched prenylated peptide cleavage fluorescence; calls only; 0.27% of 290,000 active;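 active means fall in fluorescence gain of 50% or more versus controls, with final raw signal at or below 3038400; inconclusive means same 50% fall but final raw signal above 3038400; inactive means fall in fluorescence gain under 50%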;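 further: plate controls were neutral control wells for no effect and wells lacking membranes for full effect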
RanGTP-Imp inh: disruptors of Ran-importin-beta complex formation – biochemical, FRET, CFP-Ran, YFP-importin-beta, homogeneous, primary screen; cell-free CFP-Ran/YFP-importin-beta FRET ratio; inhibition, % (concentration not given with the values); 1.1% of 300,000 active;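 active means more than half of the replicate wells show a fall in the fluorescence ratio signal beyond about 16%, limit read from the data, passing the limit was not always enough; inconclusive means exactly half of the replicate wells pass the set limit; inactive means fewer than half of replicates pass the limit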;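 further: 0% = DMSO wells and 100% = Ran loaded with GDP instead of GTP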
Runt-CBFb FRET: inhibitors of human RUNX1 Runt domain binding to CBFb | Q01196+Q13951 | Cerulean-Runt/Venus-CBFb FRET ratio 530/480, 1 h | inhibition, % at 20 µM | 0.46% of 220,000 active | AID 1496;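 active means inhibition over about 50% at 20 µM in the single-dose screen, limit read from the data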;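 further: 0% = DMSO wells and 100% = excess unlabeled CBFb competitor control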
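test system = Cerulean-Runt domain fusion protein, energy donor | probe or stimulus = Venus-CBFb binding partner, 100 nM | incubation = two 1 h room-temperature incubations shielded from light | detection = fluorescence energy transfer, 422 nm excitation, 530/480 nm emission | measure = loss of energy transfer signal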
Numbers without * were called inactive; i = inactive; ? = inconclusive; . = no result given; + = active, no number. Sampled rows, rich in hits. Any-hit rate of the full collection: about 1.7%.

SMILES | Vif imaging | Runt-SMMHC FRET | Rce1 inhib | RanGTP-Imp inh | Runt-CBFb FRET
COc1ccc(CN2CCCC(C(=O)c3ccc4c(c3)OCO4)C2)c(F)c1 (stereo unspecified) | -3.5 | . | i | 2.9 | .
COc1cc(C2C(C#N)=C(N)OC3=C2C(=O)CC(C)(C)C3)cc([N+](=O)[O-])c1O (stereo unspecified) | 5.4 | 2.0 | i | 6.9 | 4.6
O=C(Nc1cc(Cl)ccc1Cl)C1Cc2ccccc2O/C1=N\O (stereo unspecified) | -3.7 | . | i | 3.4 | .
O=C(c1cc(C2CC2)nn1-c1ccccc1)N1CCN(S(=O)(=O)c2cccc(F)c2)CC1 | 5.8 | . | . | . | .
CC1CCCC(NC(=O)CN2CCN(S(=O)(=O)c3ccc(Br)s3)CC2)C1C (stereo unspecified) | 7.9 | . | . | . | .
CCN(CC)c1ccc2cc(/C(N)=N/NC(=O)c3cccs3)c(=O)oc2c1 | . | -102.1 | i | 158.8* | -38.7
O=C(Nc1ccc(N2CCOCC2)c(Cl)c1)c1ccc(-n2cnnc2)cc1Cl | . | . | i | 1.8 | .
COc1ccc(/C=N/Nc2ccc([N+](=O)[O-])cc2)cc1Cn1cc([N+](=O)[O-])cn1 | 98.3* | -17.6 | i | -23.1 | -7.1
Cc1cccn2c(=O)c(/C=C(\C#N)C(=O)NC3CCS(=O)(=O)C3)c(N3CC(C)OC(C)C3)nc12 (stereo unspecified) | -17.5 | 102.9* | i | ? | 11.5
O=c1[nH]c(Nc2ccccc2)cc2cc(Br)ccc12 | -2.8 | . | i | 83.0* | .
Fc1ccccc1CNc1cc(Cl)cc(Cl)c1 | 118.7* | -2.3 | i | -3.8 | -2.1
CN(C)CCCNC(=S)NCCNc1nc2cc3c(cc2cc1C#N)OCO3 | 3.5 | 112.7* | i | 71.6* | 83.6*
Oc1ccc(Br)cc1/C=N/n1c(-c2ccccc2)n[nH]c1=S | ? | . | i | 17.8* | .
CN(CCC#N)c1ccc(/C=C(\C#N)c2ccccn2)cc1 | -8.9 | 79.2* | i | -27.2 | 3.5
Cc1ccccc1NC(=O)c1cc2c(=O)n3cccc(C)c3nc2s1 | 17.0 | . | i | 83.8* | .
CC(=O)n1c2c(c3ccccc31)OC(N)=C(C#N)C2c1ccc(C(C)C)cc1 (stereo unspecified) | 13.6 | -7.1 | i | 31.1* | -7.3
CCCCn1c(=O)c(-c2ccccc2)c(O)c2ccccc21 | . | 2.1 | + | 2.9 | -3.3
CCCNC(=O)c1ccc(SCC(=O)N(CC)CC)c([N+](=O)[O-])c1 | 65.4* | 2.9 | i | 2.6 | -3.3
COc1ccc(-n2nc(C(=O)NCC(=O)N3CCC(C)CC3)c3ccccc3c2=O)cc1 | 5.5 | . | + | 1.7 | .
COc1ccc(-c2cc(N)n(S(=O)(=O)c3c(F)c(F)c(F)c(F)c3F)n2)cc1OC | 59.1* | 5.8 | i | -2.8 | -1.4
Cc1ccc(Oc2nc3ccccn3c(=O)c2/C=C(\C#N)C(=O)NC2CCS(=O)(=O)C2)cc1 (stereo unspecified) | 12.2 | 81.5* | i | 29.4* | 72.8*
CC(C)(CNC(=O)CNC(=O)c1ccc(Cl)cc1Cl)N1CCOCC1 | -6.5 | . | . | . | .
Oc1c(C=NCc2ccncc2)sc2ccccc12 | . | 65.9* | i | 12.6 | 42.5
Cc1cc(C)c(C#N)c(N2CCCC2)n1 | . | 0.0 | i | -2.6 | -0.4
CCN1CC=C2C(C#N)=C(N)C(C#N)(C#N)C(CCc3ccccc3)C2C1 (stereo unspecified) | 79.3* | 37.9 | . | . | 108.2*
SMILES | Vif imaging | Runt-SMMHC FRET | Rce1 inhib | RanGTP-Imp inh | Runt-CBFb FRET
O=C(NCC(c1cccs1)N1CCOCC1)c1cc(S(=O)(=O)N2CCOCC2)ccc1F (stereo unspecified) | 2.7 | . | i | -0.5 | .
COCCNC(=S)NCCCNc1nc2cc3c(cc2cc1C#N)OCO3 | 1.6 | 48.5 | i | 87.5* | 15.1
CCCOc1ccc(-c2c(C(=O)N/N=C/c3ccc(C)cc3)nnn2-c2nonc2N)cc1 | 54.3* | 4.4 | i | -0.3 | 1.2
COc1cccc(CN(C)C(=O)CN2C(=O)NC(c3ccccc3)(c3ccccc3)C2=O)c1 | -5.5 | . | . | . | .
CN(C)/C=N/C1=C(C#N)C(c2ccc(Br)cc2)c2ccc3ccccc3c2O1 (stereo unspecified) | 8.8 | . | i | 21.2* | .
S=C(NC1CCCC1)NC1CCCC1 | 53.0* | -0.3 | i | -1.7 | -1.2
COCCCNC(=S)NCCNc1nc2c(C)c(C)ccc2cc1C#N | -15.0 | 64.4* | . | . | 32.4
COc1ccc(Br)cc1CN1CCN(C(=O)c2ccco2)CC1 | -3.8 | . | i | 0.7 | .
CCCc1[nH]nc2c1C(c1ccoc1)C(C#N)=C(N)O2 (stereo unspecified) | -2.3 | -0.7 | i | ? | -1.7
CC(=O)Nc1ccc(S(=O)(=O)Oc2ccc(/C=C3\SC(N)=NC3=O)cc2)cc1 | 2.8 | 0.7 | i | 7.1 | 2.0
CCOC(=O)c1c(NC(=S)Nc2ccc(C)cc2)sc2c1CCC2 | -2.7 | 9.2 | i | 1.3 | 5.9
NCCOc1ccccc1-c1ccccc1 | 50.4* | -0.2 | i | -4.0 | 0.6
Cn1c(-c2ccc(N)cc2)nc2ccccc21 | -0.1 | 3.2 | . | . | -0.4
CCCNC(=O)Cn1sc2nc(C)cc(C)c2c1=O | 0.3 | 60.5* | i | -4.1 | 13.9
COC(=O)CSc1nc2sc3c(c2c(=O)n1C1CCCCC1)CCN(C)C3 | . | 32.5 | i | 26.3* | 12.9
CCN(CC)CCn1c(NC(=O)c2ccccc2O)nc2ccccc21 | 12.8 | . | i | -1.4 | .
Cc1ccc(NC(=O)CSc2nc3c(c(=O)[nH]2)CCC3)c(C)c1 | -6.8 | . | i | 3.2 | .
CC(=O)Nc1ccc2c3c(cccc13)C(=O)N(c1ccccc1)C2=O | 0.6 | 87.2* | i | 72.9* | 20.9
CCN(CC)CCNC(=O)c1cc2c(-c3cccc(OC)c3)nn(C)c2s1 | -4.9 | . | i | 2.7 | .
CCN(CC)C(=O)CSCc1cnn(-c2ccccc2)c1-n1cccc1 | -1.2 | -1.8 | i | -0.9 | 4.0
COc1ccc(NC(=O)c2cc3cc(OC)ccc3oc2=N)cc1 | 20.6 | 8.0 | . | 0.2 | 4.2
Oc1c(/C=N/c2ccccn2)sc2ccccc12 | 8.1 | 15.8 | i | 22.6* | 9.7
CCCCn1c(=NC(=O)c2cccnc2)c(C(=O)OCC)cc2c(=O)n3ccccc3nc21 | 1.8 | 62.0* | i | 82.0* | 93.1*
CCN(CC)c1ccc2cc(C(=O)Nc3ccccn3)c(=O)oc2c1 | -0.7 | 61.5* | i | 160.7* | 17.8
Cc1nn2c3c(cnc2c1-c1ccccc1)C(=O)CCC3 | -21.2 | -1.6 | i | 2.2 | -1.5
SMILES | Vif imaging | Runt-SMMHC FRET | Rce1 inhib | RanGTP-Imp inh | Runt-CBFb FRET
CCCOc1c(Br)cc(C2C3=C(CCCC3=O)N(C)C3=C2C(=O)CCC3)cc1OC | 14.4 | 79.2* | i | 106.9* | -1.9
CCCN1C2CCCC1CC(NC(=O)Nc1cccc(C(C)=O)c1)C2 (stereo unspecified) | -12.6 | 3.3 | i | 0.2 | -1.7
CCn1c(SCC(=O)Nc2nccs2)nnc1-c1ccc(C)cc1 | -10.2 | 0.7 | i | 2.9 | -2.6
CNS(=O)(=O)c1cccc(C(=O)Nc2cccnc2)c1 | 51.4* | -5.5 | i | 2.4 | -2.0
O=C(CN1C(=O)NC(Cc2c[nH]c3ccccc23)C1=O)NCC(F)(F)F (stereo unspecified) | -9.6 | . | i | 1.8 | .
COc1ccc2nc(N3CCCC3)c(C#N)cc2c1 | -0.4 | . | i | 0.9 | 60.4*
O=c1c(/C=C(\O)c2ccc(F)cc2)nc2ccccc2n1-c1ccccc1 | 7.2 | 7.9 | i | 77.0* | 0.5
